Consider 19 compounds from ChEMBL document CHEMBL1126908, “Synthesis and evaluation of new 6-amino-substituted benzo[c]phenanthridine derivatives” (J Med Chem, 1993).

In experiment [1] the target is DNA topoisomerase 2-beta (Homo sapiens) (UniProt Q02880). The experiment is described as follows: Inhibition of topoisomerase II. The settings on record: Bos taurus. Summed up: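 Topoisomerase I or II purified from calf thymus, tested in a DNA cleavage assay. Read-out is the minimal inhibitory concentration (μM), meaning the lowest concentration that gives detectable stimulation of DNA cleavage.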
Sequence of DNA topoisomerase 2-beta (Homo sapiens) (Q02880 whole entry): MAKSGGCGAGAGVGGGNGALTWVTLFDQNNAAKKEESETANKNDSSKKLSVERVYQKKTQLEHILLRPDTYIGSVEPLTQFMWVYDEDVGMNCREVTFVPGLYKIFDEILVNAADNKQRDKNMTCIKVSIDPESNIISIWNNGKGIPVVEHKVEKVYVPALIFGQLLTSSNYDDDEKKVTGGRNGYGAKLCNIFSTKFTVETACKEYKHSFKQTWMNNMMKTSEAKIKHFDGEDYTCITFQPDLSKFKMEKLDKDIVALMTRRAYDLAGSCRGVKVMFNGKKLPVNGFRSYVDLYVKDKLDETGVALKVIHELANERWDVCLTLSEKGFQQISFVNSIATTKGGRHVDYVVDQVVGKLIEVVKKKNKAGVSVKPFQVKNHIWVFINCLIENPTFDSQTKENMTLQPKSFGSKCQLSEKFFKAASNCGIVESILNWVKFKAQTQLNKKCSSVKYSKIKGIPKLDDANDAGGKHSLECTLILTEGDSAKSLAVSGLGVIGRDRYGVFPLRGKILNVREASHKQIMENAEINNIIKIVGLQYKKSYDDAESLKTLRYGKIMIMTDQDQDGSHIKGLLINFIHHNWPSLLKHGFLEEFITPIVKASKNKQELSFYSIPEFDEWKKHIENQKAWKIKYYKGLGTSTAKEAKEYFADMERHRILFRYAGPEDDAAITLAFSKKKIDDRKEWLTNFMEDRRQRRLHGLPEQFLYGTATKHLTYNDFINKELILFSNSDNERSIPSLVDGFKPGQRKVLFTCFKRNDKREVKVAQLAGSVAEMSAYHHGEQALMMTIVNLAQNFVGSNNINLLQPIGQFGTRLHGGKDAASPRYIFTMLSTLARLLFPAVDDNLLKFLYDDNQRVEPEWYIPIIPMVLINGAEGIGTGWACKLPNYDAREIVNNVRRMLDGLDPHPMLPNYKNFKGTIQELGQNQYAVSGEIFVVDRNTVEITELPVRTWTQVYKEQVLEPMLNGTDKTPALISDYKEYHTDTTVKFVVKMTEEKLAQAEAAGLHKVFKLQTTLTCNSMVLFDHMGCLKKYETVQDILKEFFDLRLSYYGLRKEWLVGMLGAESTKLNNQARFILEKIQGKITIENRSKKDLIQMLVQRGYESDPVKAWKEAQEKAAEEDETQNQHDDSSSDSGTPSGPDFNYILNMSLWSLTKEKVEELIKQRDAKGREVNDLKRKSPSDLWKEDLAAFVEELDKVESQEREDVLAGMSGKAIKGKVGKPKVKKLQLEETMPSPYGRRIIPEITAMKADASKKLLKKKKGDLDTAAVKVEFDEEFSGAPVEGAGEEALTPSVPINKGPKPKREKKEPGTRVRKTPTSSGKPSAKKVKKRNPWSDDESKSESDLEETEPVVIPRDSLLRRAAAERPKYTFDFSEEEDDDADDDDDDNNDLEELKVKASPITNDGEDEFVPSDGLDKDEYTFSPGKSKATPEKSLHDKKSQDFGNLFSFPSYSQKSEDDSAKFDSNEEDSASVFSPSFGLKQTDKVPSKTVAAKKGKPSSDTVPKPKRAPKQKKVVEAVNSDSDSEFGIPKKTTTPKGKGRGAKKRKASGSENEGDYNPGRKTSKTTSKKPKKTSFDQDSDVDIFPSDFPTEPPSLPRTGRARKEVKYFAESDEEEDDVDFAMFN

A short description of experiment [2]: Cytotoxicity was measured on human mammary adenocarcinoma cells(Calc 18). Format: functional, cell-based. Summed up:
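Human mammary adenocarcinoma Calc 18 cells exposed to various drug concentrations for 96 h at 37 °C. Viability read by neutral red staining. IC50 is the concentration giving 50% growth inhibition.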

Experiment [3] relates to L1210. The experiment is described as follows: Cytotoxicity against murine lymphoblastic leukemia cells (L1210). It is filed as functional, cell-based. Particulars: Mus musculus. An outline of the steps: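 Murine L1210 cells grown in Dulbecco's MEM with 10% fetal calf serum at 37 °C, 5% CO2. Cells seeded, then after 24 h compounds added in duplicate at various concentrations and incubated 24 h. Cells counted by Coulter counter. IC50 taken as the dose giving 50% growth inhibition, extrapolated from regression curves of non-toxic experimental points.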

Experiment [4] in a line: The ratio of the mean survival time of treated animals on the mean survival time of controls multiplied by 100.It is measured at dose of 20 mg/kg; T/C value. It is filed as functional. Summed up: (§1)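 Female BDF1 mice inoculated IP with 10⁶ P388 leukemia cells on day 0, with 10 controls and 6 mice per test group. Compounds given IP as 0.2-mL PBS solutions on days 1, 3 and 7. T/C = mean survival time of treated mice / mean survival time of controls × 100.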

Experiment [5] can be described thus: The ratio of the mean survival time of treated animals on the mean survival time of controls multiplied by 100.It is measured at dose of 10 mg/kg; T/C value. Format: functional. Summed up: as §1
A short description of experiment [6]: The ratio of the mean survival time of treated animals on the mean survival time of controls multiplied by 100.It is measured at dose of 5 mg/kg; T/C value. Format: functional. Summed up:
as §1

Experiment [7] can be described thus: The ratio of the mean survival time of treated animals on the mean survival time of controls multiplied by 100.It is measured at dose of 40 mg/kg; T/C value. It is filed as functional. An outline of the steps:
as §1

Experiment [8] relates to P388. The experiment is described as follows: (§2) Cytotoxicity was measured on murine leukemia p388 CPT 0.3. It is filed as functional. Particulars: Mus musculus. Summed up:
(§3)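 Cells (P388, or camptothecin-resistant P388 CPT0.3) incubated 96 h at 37 °C with various drug concentrations. Viability read by neutral red staining. IC50 taken as the concentration giving 50% growth inhibition.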

In experiment [9] the test system is P388. Described as §2. The settings on record: Mus musculus. It is filed as functional, cell-based. Summed up:
as §3

Experiment [10] concerns P388. The experiment is described as follows: (§4) Cytotoxicity was measured on murine leukemia p388. It is filed as functional. The settings on record: Mus musculus. Summed up: as §3
The test system of experiment [11] is P388. The experiment is described as §4. Format: functional, cell-based. The settings on record: Mus musculus. Summed up: as §3
A short description of experiment [12]: The ratio of the mean survival time of treated animals on the mean survival time of controls multiplied by 100.It is measured at dose of 100 mg/kg; T/C value. It is filed as functional. Summed up: as §1
Experiment [13] deals with P388 leukemia cells (Mus musculus). The experiment is described as follows: Cytotoxicity was measured on cultured murine leukemia cells (P388).

Values after ≈ are worked out from the molar mass of the structure shown. Where only a bound is given, the exact number is not on record here.

`COc1ccc2c(c1)c(NCCN(C)C)nc1c3ccc(O)cc3ccc21` yielded an MIC in experiment [1] of 10 µM (≈ 3.61 µg/mL). The IC50 (commonly the concentration that gives 50% inhibition) in experiment [2] is 1500 nM.
In experiment [3], `COc1ccc2ccc3c4ccccc4c(NCCCN(C)C)nc3c2c1` returned an IC50 of 2600 nM.
In the case of `CN(C)CCCNc1nc2c3ccc(O)cc3ccc2c2ccccc12`, the MIC in [1] is greater than 10 µM. Also, the figures for the IC50 in experiment [2] and in [3] were 3000 nM and 2600 nM, respectively.
Turning to `COc1ccc2ccc3c4ccccc4c(NCCN(C)C)nc3c2c1`, in [3], inhibition was half-maximal at 2500 nM (IC50).
With `CN(C)CCNc1nc2c3cc(O)ccc3ccc2c2ccccc12`, in experiment [1], the MIC came out at 10 µM (≈ 3.31 µg/mL). The Ratio turned out to be 102 in [4], 83 in [5] and 92 in experiment [6]. For the same compound, the IC50 in experiment [2] is 3000 nM; in experiment [3], 500 nM.
In [3], `CN(C)CCNc1nc2c3ccccc3ccc2c2ccccc12` had an IC50 greater than 90000 nM.
`CN(C)CCCNc1nc2c3cc(O)ccc3ccc2c2ccccc12` gave an MIC in experiment [1] greater than 10 µM. Moreover, the figures for the Ratio in [4], in [5] and in [6] were 73, 90 and 91, respectively. Moreover, the 50% inhibitory concentration (IC50) in [2] is 2500 nM; in [3] it was 3400 nM.
Compound `COc1ccc2c(ccc3c4ccc(OC)cc4c(NCCCN(C)C)nc23)c1` displayed an MIC in experiment [1] greater than 10 µM. Moreover, the figures for the IC50 in experiment [2] and in experiment [3] were 3000 nM and 2500 nM, respectively.
As to `CN(C)CCNc1nc2c3ccc(O)cc3ccc2c2ccccc12`, the Ratio in experiment [7] is listed as 101; in experiment [4] it was 118; in experiment [5], 138; in [6], 93. In addition, the MIC in [1] came out at 1 µM (≈ 0.331 µg/mL). Besides, the IC50 in experiment [2] is 1000 nM; in [3], 500 nM.
On to `COc1ccc2c(ccc3c4ccccc4c(NCCN(C)C)nc23)c1`, for which the MIC in experiment [1] came out at 10 µM (≈ 3.45 µg/mL). Further, the IC50 in experiment [2] and in experiment [3] was 3000 nM throughout.
Compound `CN(C)CCNc1nc2c3ccc(O)cc3ccc2c2ccc(O)cc12` registered an MIC in experiment [1] of 3 µM (≈ 1.04 µg/mL). For the same compound, the Ratio in [4] came out at 111; in [5], 111; in experiment [6], 119. The IC50 in experiment [2] is 1000 nM; in experiment [3], 500 nM.
Take `COc1ccc2c(ccc3c4ccc(OC)cc4c(NCCN(C)C)nc23)c1`: in experiment [1], the MIC is 10 µM (≈ 3.75 µg/mL). In addition, the IC50 in [2] was 1500 nM; in experiment [3], 1700 nM.
In the case of `COc1cc([C@@H]2c3cc4c(cc3[C@@H](O[C@@H]3O[C@@H]5CO[C@@H](C)O[C@H]5[C@H](O)[C@H]3O)[C@H]3COC(=O)[C@H]23)OCO4)cc(OC)c1O`, in experiment [1], the MIC came out at 0.1 µM (≈ 0.0589 µg/mL).
In experiment [1], `COc1ccc2c(ccc3c4ccccc4c(NCCCN(C)C)nc23)c1` showed an MIC greater than 10 µM. For the same compound, the IC50 in experiment [2] is 2500 nM; in experiment [3] it was 3400 nM.
Turning to `COc1cc2c(ccc3c4cc(OC)c(OC)cc4c[n+](C)c23)cc1O.[Cl-]` [FAGARONINE], the IC90 (as a rule, the concentration at which the effect reaches the 90% level) in experiment [8] is greater than 10 µM; in experiment [10], 6 µM. For the same compound, the IC50 is greater than 10000 nM in experiment [9], 2000 nM in experiment [11] and 2000 nM in experiment [3]. The Ratio in [12] came out at 265.
In turn, `CN(C)CCCNc1nc2c3ccc(O)cc3ccc2c2ccc(O)cc12` gave an MIC in experiment [1] of 10 µM (≈ 3.61 µg/mL). The IC50 in experiment [2] is greater than 10000 nM; in experiment [3], 4500 nM.
With `COc1cc2c(NCCN(C)C)nc3c4cc5c(cc4ccc3c2cc1OC)OCO5`, the MIC in experiment [1] was determined as 1 µM (≈ 0.419 µg/mL). Moreover, the Ratio is 92 in [4], 103 in experiment [5] and 99 in [6]. Also, the IC90 in experiment [8] and in [10] was 3.5 µM in each case. Besides, the IC50 in experiment [9] was 150 nM; in experiment [11], 900 nM; in experiment [2], 600 nM; in [3], 300 nM.
Consider `COc1cc2ccc3c4cc(OC)c(OC)cc4c(NCCN(C)C)nc3c2cc1OC`, for which the MIC in experiment [1] was greater than 10 µM. For the same compound, the values for the IC50 in experiment [2] and in experiment [3] were 3000 nM and greater than 5000 nM, respectively.
For `CC[C@@]1(O)C(=O)OCc2c1cc1n(c2=O)Cc2cc3ccccc3nc2-1` [CAMPTOTHECIN], the MIC in [1] was greater than 100 µM. Besides, it took 15 nM to reach half-maximal inhibition in experiment [13] (IC50).
